Measurements reported in ChEMBL document CHEMBL1156597, “Structure-activity relationship of kahalalide F synthetic analogues” (J Med Chem, 2008).

How the values were obtained:
LoVo [1] = assay: Cytotoxicity against human LoVo cells after 48 hrs by SRB assay; assay type: functional; details: for CC50: read-out: LC50 (the source's name)
DU-145 = assay: Cytotoxicity against human DU145 cells after 48 hrs by SRB assay; assay type: functional, cell-based; details: Homo sapiens, DU-145, 48 h; for CC50: read-out: LC50 (the source's name)
Outline: (§1)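 Cells grown in RPMI 1640 with 10% FBS and penicillin/streptomycin at 37 °C and 5% CO₂, trypsinized, then seeded at 5 × 10³/well. After 18 h drug-free attachment, samples in DMSO/EtOH/PBS (0.5:0.5:99) were added for 48 h continuous exposure. Cells were fixed with cold TCA (1 h, 4 °C) and stained with SRB (10 min). Tris-solubilized stain read at 490 nm. Triplicate wells, mean ± SD; GI₅₀ derived.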

PANC-1 = assay: Cytotoxicity against human PANC1 cells after 48 hrs by SRB assay; assay type: functional; details: PANC-1, 48 h; for CC50: read-out: LC50 (the source's name); outline: as §1
SK-MEL-28 = assay: Cytotoxicity against human SK-MEL-28 cells after 48 hrs by SRB assay; assay type: functional, cell-based; details: Homo sapiens, SK-MEL-28, 48 h; for CC50: read-out: LC50 (the source's name); outline: as §1
A549 = assay: Cytotoxicity against human A549 cells after 48 hrs by SRB assay; assay type: functional, cell-based; details: Homo sapiens, A549, 48 h; outline: as §1
HT-29 = assay: Cytotoxicity against human HT29 cells after 48 hrs by SRB assay; assay type: functional, cell-based; details: Homo sapiens, HT-29, 48 h; read-out: LC50 (the source's name); outline: as §1
[2] = Cytotoxicity against human IGROV-ET cells after 48 hrs by SRB assay; assay type: functional; details: for CC50: read-out: LC50 (the source's name); outline: as §1
[3] = Cytotoxicity against human HeLa-APL cells after 48 hrs by SRB assay; assay type: functional; outline: as §1
K562 = assay: Cytotoxicity against human K562 cells after 48 hrs by SRB assay; assay type: functional; details: K562, 48 h; for CC50: read-out: LC50 (the source's name); outline: as §1
SK-BR-3 = assay: Cytotoxicity against human SKBR3 cells after 48 hrs by SRB assay; assay type: functional; details: SK-BR-3, 48 h; for CC50: read-out: LC50 (the source's name); outline: as §1
HeLa = assay: Cytotoxicity against human HeLa cells after 48 hrs by SRB assay; assay type: functional; details: for CC50: read-out: LC50 (the source's name); outline: as §1
LoVo [4] = assay: Cytotoxicity against human doxorubicin resistant LoVo cells after 48 hrs by SRB assay; assay type: functional; details: read-out: LC50 (the source's name); outline: as §1
LNCaP = assay: Cytotoxicity against human LNcaP cells after 48 hrs by SRB assay; assay type: functional; details: for CC50: read-out: LC50 (the source's name); outline: as §1
[5] = Cytotoxicity against human IGROV cells after 48 hrs by SRB assay; assay type: functional; details: for CC50: read-out: LC50 (the source's name); outline: as §1

Compound	CC50 (LoVo [1])	CC50 (DU-145)	CC50 (PANC-1)	CC50 (SK-MEL-28)	LC50 (A549)	CC50 (HT-29)	CC50 [2]	LC50 (concentration giving 50% net cell kill) [3]	CC50 (K562)	CC50 (SK-BR-3)	CC50 (HeLa)	CC50 (LoVo [4])	CC50 (LNCaP)	CC50 [5]	GI50 (SK-MEL-28)	GI50 (SK-MEL-28; read-out: GI50)	GI50 (A549)	GI50 (A549; read-out: GI50)	other results
C/C=C1\NC(=O)[C@H](Cc2ccccc2)NC(=O)[C@@H](C(C)C)NC(=O)[C@@H]([C@H](C)CC)NC(=O)[C@H](NC(=O)[C@H](NC(=O)[C@H](CCCN)NC(=O)[C@H]2CCCN2C(=O)[C@H](NC(=O)[C@@H](NC(=O)[C@H](NC(=O)[C@H](NC(=O)CCCC(C)C)C(C)C)[C@@H](C)O)C(C)C)C(C)C)[C@H](C)CC)[C@H](C)OC(=O)[C@H](C(C)C)NC1=O	4750 nM	1460 nM	1770 nM	1620 nM	1810 nM	4710 nM	1050 nM	1800 nM	1930 nM	1140 nM	1920 nM	22300 nM	1490 nM	791 nM					TGI (LoVo [1]): 8960 nM; GI50 (K562): 1930 nM; TGI (K562): 1930 nM
C/C=C1\NC(=O)[C@H](Cc2ccccc2)NC(=O)[C@@H](C(C)C)NC(=O)[C@@H]([C@H](C)CC)NC(=O)[C@H](NC(=O)[C@H](NC(=O)[C@H](CCCNC(=O)CCOCCOCCN)NC(=O)[C@H]2CCCN2C(=O)[C@H](NC(=O)[C@@H](NC(=O)[C@@H](NC(=O)[C@H](NC(=O)CCCC(C)C)C(C)C)[C@@H](C)O)C(C)C)C(C)C)[C@H](C)CC)[C@H](C)OC(=O)[C@H](C(C)C)NC1=O	301 nM	982 nM	1600 nM	954 nM	350 nM	390 nM	510 nM	852 nM	159 nM	111 nM	944 nM	29.5 nM	866 nM	262 nM	956 nM	952 nM	595 nM	4920 nM	GI50 (DU-145): 852 nM; GI50 (DU-145; read-out: GI50): 738 nM; GI50 (PANC-1): 1250 nM; TGI (PANC-1): 1060 nM; GI50 [2]: 287 nM; GI50 ([2]; read-out: GI50): 195 nM; GI50 [3]: 515 nM; TGI [3]: 658 nM; TGI (SK-BR-3): 235 nM; GI50 (SK-BR-3; read-out: GI50): 248 nM; GI50 (HeLa): 711 nM; TGI (HeLa): 942 nM; GI50 [5]: 134 nM; GI50 ([5]; read-out: GI50): 176 nM
C/C=C1\NC(=O)[C@H](Cc2ccccc2)NC(=O)[C@@H](C(C)C)NC(=O)[C@@H]([C@H](C)CC)NC(=O)[C@H](NC(=O)[C@H](NC(=O)[C@H](CCCN)NC(=O)[C@H]2CCCN2C(=O)[C@H](NC(=O)[C@@H](NC(=O)[C@@H](NC(=O)[C@H](NC(=O)CCCCCCCCCCCCCCCCCCC)C(C)C)[C@@H](C)O)C(C)C)C(C)C)[C@H](C)CC)[C@H](C)OC(=O)[C@H](C(C)C)NC1=O	960 nM	2030 nM	423 nM	432 nM	383 nM	877 nM	1210 nM	2030 nM	910 nM	865 nM	477 nM		296 nM	1230 nM	905 nM	1890 nM	850 nM	1880 nM	
C/C=C1\NC(=O)[C@H](Cc2ccccc2)NC(=O)[C@@H](C(C)C)NC(=O)[C@@H]([C@H](C)CC)NC(=O)[C@H](NC(=O)[C@H](NC(=O)[C@H](CCCN)NC(=O)[C@H]2CCCN2C(=O)[C@H](NC(=O)[C@@H]2CCCN2C(=O)[C@@H](NC(=O)[C@H](NC(=O)CCCC(C)C)C(C)C)[C@@H](C)O)C(C)C)[C@H](C)CC)[C@H](C)OC(=O)[C@H](C(C)C)NC1=O	4790 nM	1650 nM	2540 nM	1440 nM	1910 nM	887 nM	703 nM	1320 nM	2440 nM	2780 nM	1040 nM		1540 nM	632 nM					GI50 (LNCaP): 347 nM; TGI (LNCaP): 3240 nM
